The record followed here is ChEMBL document CHEMBL4138195, “Discovery of novel propargylamine-modified 4-aminoalkyl imidazole substituted pyrimidinylthiourea derivatives as multifunctional agents for the treatment of Alzheimer's disease” (Eur J Med Chem, 2018).

Active and inactive are the calls of the source. No cut-off for these calls is given here.

Assay [1] is described as follows: Inhibition of Cu2+-induced amyloid beta (1 to 42 residues) (unknown origin) aggregation at 50 uM incubated at 37 degC for 24 hrs by dot immunoblot assay. The procedure, abridged: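 Aβ1-42 (2000 µM stock in 1% ammonium hydroxide) diluted in […], pH 6.6. Peptide 25 µM ± Cu(II) 25 µM ± compound 50 µM, incubated 37 °C for 24 h. Samples spotted on nitrocellulose, blocked in 5% milk, probed overnight at 4 °C with A11 (oligomers) or 6E10 (total Aβ), HRP secondary, densitometry. N = 4, mean ± SEM; EGCG control.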

The next assay concerns the target T1, Acetylcholinesterase (Rattus norvegicus, UniProt P37136).
T1 sequence (P37136 whole entry): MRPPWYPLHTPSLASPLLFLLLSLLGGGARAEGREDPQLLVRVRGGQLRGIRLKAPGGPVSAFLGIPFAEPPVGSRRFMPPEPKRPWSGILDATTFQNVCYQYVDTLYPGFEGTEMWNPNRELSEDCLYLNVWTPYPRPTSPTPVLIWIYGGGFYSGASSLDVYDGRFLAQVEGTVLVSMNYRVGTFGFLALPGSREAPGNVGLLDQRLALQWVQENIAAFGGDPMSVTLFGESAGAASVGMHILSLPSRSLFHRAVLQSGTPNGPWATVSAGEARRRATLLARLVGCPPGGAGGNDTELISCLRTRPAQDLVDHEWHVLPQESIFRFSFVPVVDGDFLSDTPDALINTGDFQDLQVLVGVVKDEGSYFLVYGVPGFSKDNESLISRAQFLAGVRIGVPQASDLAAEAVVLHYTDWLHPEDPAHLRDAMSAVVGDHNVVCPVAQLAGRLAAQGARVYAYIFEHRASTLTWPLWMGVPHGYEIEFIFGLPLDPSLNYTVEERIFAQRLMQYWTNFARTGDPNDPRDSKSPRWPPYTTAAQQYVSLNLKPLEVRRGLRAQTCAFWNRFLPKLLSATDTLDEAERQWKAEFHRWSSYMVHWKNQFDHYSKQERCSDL
Briefly: Inhibition of AChE in rat cortex homogenate using acetylthiocholine iodide as substrate after 20 mins by Ellman's method.

In general, IC50 refers to the concentration needed to halve the response being measured. The low end stands for inhibition by little substance, the high end for a need for much substance.

`C#CCN(C)Cc1cn(-c2cc(NC(=S)NCC)ncn2)cn1`: the inhibition entry in assay [1] is “Active”. Also, half-maximal inhibition at Acetylcholinesterase (IC50) was put at 324 nM.
